# Reference: ChEMBL document CHEMBL1641407, “Imidazo[4,5-d]thiazolo[5,4-b]pyridine based inhibitors of IKK2: synthesis, SAR, PK/PD and activity in a preclinical model of rheumatoid arthritis” (Bioorg Med Chem Lett, 2011)
# Target: Death-associated protein kinase 2 (Homo sapiens) (UniProt Q9UIK4)
# Assay: Residual activity at DAPK2 at 10 uM relative to control
# Settings: not given
# Death-associated protein kinase 2 (Homo sapiens), sequence (Q9UIK4 whole entry, looked up): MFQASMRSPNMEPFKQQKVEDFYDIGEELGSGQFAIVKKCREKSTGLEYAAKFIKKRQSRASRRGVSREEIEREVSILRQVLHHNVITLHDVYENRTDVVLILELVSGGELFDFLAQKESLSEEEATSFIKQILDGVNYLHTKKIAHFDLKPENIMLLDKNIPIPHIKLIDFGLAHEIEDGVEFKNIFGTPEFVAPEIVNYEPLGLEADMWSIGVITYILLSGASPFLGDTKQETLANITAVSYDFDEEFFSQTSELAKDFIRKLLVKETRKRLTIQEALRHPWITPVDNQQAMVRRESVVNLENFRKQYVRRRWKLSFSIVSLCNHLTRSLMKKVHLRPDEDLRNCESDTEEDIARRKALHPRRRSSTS
row,Compound,residual activity [%]
1,CC(=O)N[C@@H](C)c1cccc(-c2nc3c(nc(N)c4ncn(C)c43)s2)c1,< 10

# Test system: PBMC
# Assay: Antiinflammatory activity in human PBMC assessed as inhibition of LPS-induced TNFalpha release treated for 5 mins before LPS challenge measured after 6 hrs by ELISA
# Type: functional, cell-based
# Settings: not given
# In short: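 PBMCs purified from heparinized healthy-volunteer blood by Ficoll-Hypaque gradient and suspended at 5 × 10⁶/mL in RPMI with 10% FBS. Cells preincubated with compound (0.2% DMSO) for 5 min at room temperature. LPS added from a 200 ng/mL stock, then 6 h at 37 °C. Medium TNF-α measured by ELISA. IC50 by linear regression.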
row,Compound,IC50 [nM]
1,CCNc1nc2sc(-c3cccc([C@H](C)NC(=O)CNC(C)=O)c3)nc2c2c1ncn2C,480
2,CCNc1nc2sc(-c3cccc([C@@H](C)NC(C)=O)c3)nc2c2c1ncn2C,700
3,CCNc1nc2sc(-c3cccc(C(C)(C)NC(C)=O)c3)nc2c2c1ncn2C,400
4,CCNc1nc2sc(-c3cccc([C@H](C)NC(=O)C4CCN(C)CC4)c3)nc2c2c1ncn2C,560
5,CCNc1nc2sc(-c3cccc([C@H](C)NC(=O)C4CCNCC4)c3)nc2c2c1ncn2C,290
6,CNc1nc2sc(-c3cccc([C@H](C)NC(C)=O)c3)nc2c2c1ncn2C,80
7,COc1nc2sc(-c3cccc([C@H](C)NC(C)=O)c3)nc2c2c1ncn2C,> 10000
8,CCNc1nc2sc(-c3cccc([C@H](C)NC(=O)c4cccc(S(C)(=O)=O)c4)c3)nc2c2c1ncn2C,220
9,CCNc1nc2sc(-c3cccc([C@H](C)NC(=O)C4(C)CC4)c3)nc2c2c1ncn2C,440
10,CC(=O)N[C@@H](C)c1cccc(-c2nc3c(nc(N(C)C)c4ncn(C)c43)s2)c1,990
11,CNc1nc2sc(-c3cccc(C(C)NC(C)=O)c3)nc2c2c1ncn2C (stereo not given),170
12,CCNc1nc2sc(-c3cccc([C@H](C)NC(=O)c4cc(C)on4)c3)nc2c2c1ncn2C,940
13,Cc1ccc2nc(NCCN)c3ncc(C)n3c2c1 [BMS-345541],1000
14,CC(=O)N[C@@H](C)c1cccc(-c2nc3c(nc(NCCN)c4ncn(C)c43)s2)c1,4890
15,CNc1nc2sc(-c3ccc(CNC(C)=O)cc3)nc2c2c1ncn2C,530
16,CNc1nc2sc(-c3cccc([C@@H](C)NC(C)=O)c3)nc2c2c1ncn2C,560
17,CCNc1nc2sc(-c3cccc([C@H](C)NC(=O)COCC)c3)nc2c2c1ncn2C,600
18,CCNCC(=O)N[C@@H](C)c1cccc(-c2nc3c(nc(NCC)c4ncn(C)c43)s2)c1,440
19,CC(=O)NCc1cc(-c2cc3nc(NC4CC4)c4ncn(C)c4n3n2)ccc1F,730
20,CC(=O)N[C@@H](C)c1cccc(-c2nc3c(nc(NCC(F)(F)F)c4ncn(C)c43)s2)c1,1360
21,CC(=O)N[C@@H](C)c1cccc(-c2nc3c(nc(N)c4ncn(C)c43)s2)c1,290

# Target: T1, Inhibitor of nuclear factor kappa-B kinase subunit beta (Homo sapiens, UniProt O14920)
# T1 sequence (O14920 whole entry): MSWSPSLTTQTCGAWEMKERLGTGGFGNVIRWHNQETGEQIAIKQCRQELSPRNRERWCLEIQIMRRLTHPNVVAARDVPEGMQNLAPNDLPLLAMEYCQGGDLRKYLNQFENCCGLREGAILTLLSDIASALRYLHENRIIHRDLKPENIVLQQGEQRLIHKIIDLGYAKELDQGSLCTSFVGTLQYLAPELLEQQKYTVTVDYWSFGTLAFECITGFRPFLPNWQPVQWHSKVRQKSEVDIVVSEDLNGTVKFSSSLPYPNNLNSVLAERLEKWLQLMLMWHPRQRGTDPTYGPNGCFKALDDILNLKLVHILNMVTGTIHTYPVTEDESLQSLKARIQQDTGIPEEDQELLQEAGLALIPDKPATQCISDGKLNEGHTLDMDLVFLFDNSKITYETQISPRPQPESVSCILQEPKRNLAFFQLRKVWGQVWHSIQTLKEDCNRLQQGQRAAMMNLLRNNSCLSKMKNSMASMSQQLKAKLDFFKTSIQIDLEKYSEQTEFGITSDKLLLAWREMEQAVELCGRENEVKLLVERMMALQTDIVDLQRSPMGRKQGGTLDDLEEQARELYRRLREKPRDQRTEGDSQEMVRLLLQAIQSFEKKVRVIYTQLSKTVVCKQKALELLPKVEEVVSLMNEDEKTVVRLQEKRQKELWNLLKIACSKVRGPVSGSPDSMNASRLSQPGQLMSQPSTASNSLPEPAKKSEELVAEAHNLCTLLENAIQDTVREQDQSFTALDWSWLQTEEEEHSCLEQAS
# Assay: Inhibition of IKK2
# Settings: not given
# In short: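 IKK-2 added at room temperature to 50 µg/mL GST-IκBα with ATP in 25 mM Tris·HCl, pH 7.5, containing MgCl₂, phosphate salts, NaCl, KCl, 1 mM DTT, 5% glycerol and BSA. Stopped after 60 min with 33 mM EDTA. Phospho-IκBα read by fluorescence-polarization competition between an anti-phospho-IκBα antibody and a fluorescein-labelled phosphopeptide.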
row,Compound,IC50 [nM]
1,CCNc1nc2sc(-c3cccc([C@@H](C)NC(C)=O)c3)nc2c2c1ncn2C,55
2,CC(=O)N[C@@H](C)c1cccc(-c2nc3c(nc(NC(=O)N(C)C)c4ncn(C)c43)s2)c1,130
3,COc1nc2sc(-c3cccc([C@H](C)NC(C)=O)c3)nc2c2c1ncn2C,> 500
4,CCNc1nc2sc(-c3cccc([C@H](C)NC(=O)c4cccc(S(C)(=O)=O)c4)c3)nc2c2c1ncn2C,41
5,CC(=O)N[C@@H](C)c1cccc(-c2nc3c(nc(N(C)C)c4ncn(C)c43)s2)c1,100
6,CCNc1nc2sc(-c3cccc([C@H](C)NC(=O)c4cc(C)on4)c3)nc2c2c1ncn2C,78
7,CC(=O)N[C@@H](C)c1cccc(-c2nc3c(nc(NCCN)c4ncn(C)c43)s2)c1,49
8,CNc1nc2sc(-c3ccc(CNC(C)=O)cc3)nc2c2c1ncn2C,60
9,CCNCC(=O)N[C@@H](C)c1cccc(-c2nc3c(nc(NCC)c4ncn(C)c43)s2)c1,39
10,CC(=O)N[C@@H](C)c1cccc(-c2nc3c(nc(NCC(F)(F)F)c4ncn(C)c43)s2)c1,57

# Next, values leading:
row,IC50 [nM],Compound
1,27,CCNc1nc2sc(-c3cccc([C@H](C)NC(=O)CNC(C)=O)c3)nc2c2c1ncn2C
2,36,CCNc1nc2sc(-c3cccc(C(C)(C)NC(C)=O)c3)nc2c2c1ncn2C
3,10,CCNc1nc2sc(-c3cccc([C@H](C)NC(=O)C4CCN(C)CC4)c3)nc2c2c1ncn2C
4,20,CCNc1nc2sc(-c3cccc([C@H](C)NC(=O)C4CCNCC4)c3)nc2c2c1ncn2C
5,6,CNc1nc2sc(-c3cccc([C@H](C)NC(C)=O)c3)nc2c2c1ncn2C
6,34,CCNc1nc2sc(-c3cccc([C@H](C)NC(=O)C4(C)CC4)c3)nc2c2c1ncn2C
7,9,CNc1nc2sc(-c3cccc(C(C)NC(C)=O)c3)nc2c2c1ncn2C (stereo not given)
8,28,CNc1nc2sc(-c3cccc([C@@H](C)NC(C)=O)c3)nc2c2c1ncn2C
9,16,CCNc1nc2sc(-c3cccc([C@H](C)NC(=O)COCC)c3)nc2c2c1ncn2C
10,13,CC(=O)N[C@@H](C)c1cccc(-c2nc3c(nc(N)c4ncn(C)c43)s2)c1

# Target: T2, Inhibitor of nuclear factor kappa-B kinase subunit alpha (Homo sapiens, UniProt O15111)
# T2 sequence (O15111 whole entry): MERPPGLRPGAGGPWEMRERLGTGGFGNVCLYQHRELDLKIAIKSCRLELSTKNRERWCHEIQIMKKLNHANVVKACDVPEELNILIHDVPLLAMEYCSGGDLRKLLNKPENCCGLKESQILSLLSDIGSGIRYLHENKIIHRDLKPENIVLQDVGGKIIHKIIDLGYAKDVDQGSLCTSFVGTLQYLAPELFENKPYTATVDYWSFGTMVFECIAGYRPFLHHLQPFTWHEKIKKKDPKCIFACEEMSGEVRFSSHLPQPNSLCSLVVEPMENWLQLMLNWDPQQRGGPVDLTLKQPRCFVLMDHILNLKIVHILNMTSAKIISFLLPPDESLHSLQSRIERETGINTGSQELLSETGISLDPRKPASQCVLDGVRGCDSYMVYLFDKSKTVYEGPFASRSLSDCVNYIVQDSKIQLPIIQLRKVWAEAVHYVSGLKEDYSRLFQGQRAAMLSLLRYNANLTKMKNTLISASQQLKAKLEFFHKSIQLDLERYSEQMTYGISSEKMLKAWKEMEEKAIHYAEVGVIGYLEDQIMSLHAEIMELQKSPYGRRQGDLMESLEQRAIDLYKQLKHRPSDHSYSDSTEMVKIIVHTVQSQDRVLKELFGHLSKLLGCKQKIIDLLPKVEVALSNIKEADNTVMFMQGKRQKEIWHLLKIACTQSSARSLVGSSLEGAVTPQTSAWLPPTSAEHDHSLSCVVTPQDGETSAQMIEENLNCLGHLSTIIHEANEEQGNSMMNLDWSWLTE
# Assay: Inhibition of IKK1
# Settings: not given
row,IC50 [nM],Compound
1,230,CNc1nc2sc(-c3cccc([C@H](C)NC(C)=O)c3)nc2c2c1ncn2C
2,430,CNc1nc2sc(-c3cccc(C(C)NC(C)=O)c3)nc2c2c1ncn2C (stereo not given)

# Target: Serine/threonine-protein kinase 16 (Homo sapiens) (UniProt O75716)
# Sequence (O75716 whole entry): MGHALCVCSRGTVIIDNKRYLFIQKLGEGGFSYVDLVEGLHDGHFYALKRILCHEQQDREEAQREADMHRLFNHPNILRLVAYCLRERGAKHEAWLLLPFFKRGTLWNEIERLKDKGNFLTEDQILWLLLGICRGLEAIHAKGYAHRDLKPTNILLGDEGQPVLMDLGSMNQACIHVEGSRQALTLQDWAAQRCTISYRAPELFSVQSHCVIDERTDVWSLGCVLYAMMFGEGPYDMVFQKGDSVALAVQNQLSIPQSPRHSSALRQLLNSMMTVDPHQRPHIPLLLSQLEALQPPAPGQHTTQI
# Assay: Residual activity at STK16 at 10 uM relative to control
# Settings: not given
row,residual activity [%],Compound
1,< 10,CC(=O)N[C@@H](C)c1cccc(-c2nc3c(nc(N)c4ncn(C)c43)s2)c1

# Test system: Blood
# Assay: Antiinflammatory activity in human whole blood assessed as inhibition of LPS-induced TNFalpha release treated for 5 mins before LPS challenge measured after 6 hrs by ELISA
# Type: functional, tissue-based
# Settings: not given
row,IC50 [nM],Compound
1,2000,CC(=O)N[C@@H](C)c1cccc(-c2nc3c(nc(N)c4ncn(C)c43)s2)c1

# Test system: Canis familiaris
# Assay: Metabolic stability in dog assessed as metabolite (S)-N-(1-(3-(5-amino-8-methyl-8H-imidazo[4,5-d]thiazolo[5,4-b]pyridin-2-yl)phenyl)ethyl)acetamide total AUC at 2 mg/kg, iv
# Type: ADME, organism-based, Canis lupus familiaris
# Parameters: dose 2 mg/kg, route intravenous, time AUCmax
# Settings: in vivo
row,AUC [nM],Compound
1,400,CC(=O)N[C@@H](C)c1cccc(-c2nc3c(nc(N)c4ncn(C)c43)s2)c1

# Test system: Blood
# Assay: Antiinflammatory activity in mouse whole blood assessed as inhibition of LPS-induced TNFalpha release treated for 5 mins before LPS challenge measured after 6 hrs by ELISA
# Type: functional, tissue-based
# Settings: not given
row,IC50 [nM],Compound
1,1000,CC(=O)N[C@@H](C)c1cccc(-c2nc3c(nc(N)c4ncn(C)c43)s2)c1

# Test system: not listed separately
# Assay: Clearance in rat at 2 mg/kg, iv and 10 mg/kg, po
# Type: ADME, organism-based
# Settings: in vivo
row,Compound,clearance [mL/min/kg]
1,CCNc1nc2sc(-c3cccc([C@H](C)NC(=O)c4cccc(S(C)(=O)=O)c4)c3)nc2c2c1ncn2C,5.1
2,CCNc1nc2sc(-c3cccc([C@H](C)NC(=O)c4cc(C)on4)c3)nc2c2c1ncn2C,2.8

# Other lines, results leading:
row,clearance [mL/min/kg],Compound
1,130,CCNc1nc2sc(-c3cccc([C@H](C)NC(=O)C4CCN(C)CC4)c3)nc2c2c1ncn2C
2,3,CCNc1nc2sc(-c3cccc([C@H](C)NC(=O)C4CCNCC4)c3)nc2c2c1ncn2C
3,7.5,CCNc1nc2sc(-c3cccc([C@H](C)NC(=O)C4(C)CC4)c3)nc2c2c1ncn2C

# Test system: Rattus norvegicus
# Assay: Metabolic stability in rat assessed as metabolite (S)-N-(1-(3-(5-amino-8-methyl-8H-imidazo[4,5-d]thiazolo[5,4-b]pyridin-2-yl)phenyl)ethyl)acetamide total AUC at 2 mg/kg, iv and 10 mg/kg, po
# Type: ADME, organism-based
# Settings: in vivo
row,AUC [nM],Compound
1,2400,CC(=O)N[C@@H](C)c1cccc(-c2nc3c(nc(N)c4ncn(C)c43)s2)c1

# Test system: Mus musculus
# Assay: Metabolic stability in mouse assessed as metabolite (S)-N-(1-(3-(5-amino-8-methyl-8H-imidazo[4,5-d]thiazolo[5,4-b]pyridin-2-yl)phenyl)ethyl)acetamide total AUC at 2 mg/kg, iv and 10 mg/kg, po
# Type: ADME, organism-based
# Settings: in vivo
row,AUC [µM],Compound
1,3.37,CC(=O)N[C@@H](C)c1cccc(-c2nc3c(nc(N)c4ncn(C)c43)s2)c1

# Test system: Mus musculus
# Assay: Antiinflammatory activity in po dosed BALB/c mouse assessed as inhibition of LPS-induced TNFalpha release administered for 5 hrs before LPS challenge measured after 6.5 hrs post dose by ELISA
# Type: functional, organism-based
# Settings: not given
# In short: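 BALB/c female mice, 6–8 weeks old, n = 7–8 per treatment. Compounds given by oral gavage at 30 and 100 mg/kg in PEG400/HCl/Tween80/water; controls received vehicle alone. Five hours later, E. coli O111:B4 LPS 50 µg/kg ip. Serum collected 90 min after LPS, TNF-α measured by ELISA. Drug exposure sampled 6.5 h post-dose. Mean ± standard error.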
row,Compound,inhibition
1,CC(=O)N[C@@H](C)c1cccc(-c2nc3c(nc(N)c4ncn(C)c43)s2)c1,Dose-dependent effect

# Test system: not listed separately
# Assay: Half life in rat at 2 mg/kg, iv and 10 mg/kg, po
# Type: ADME, organism-based
# Settings: in vivo
row,Compound,half-life [h]
1,CCNc1nc2sc(-c3cccc([C@H](C)NC(=O)c4cccc(S(C)(=O)=O)c4)c3)nc2c2c1ncn2C,1.5
2,CCNc1nc2sc(-c3cccc([C@H](C)NC(=O)c4cc(C)on4)c3)nc2c2c1ncn2C,2.8

# More lines, now with the values ahead:
row,half-life [h],Compound
1,2.9,CCNc1nc2sc(-c3cccc([C@H](C)NC(=O)C4CCNCC4)c3)nc2c2c1ncn2C
2,2,CCNc1nc2sc(-c3cccc([C@H](C)NC(=O)C4(C)CC4)c3)nc2c2c1ncn2C
